Reference: ChEMBL document CHEMBL2380294, “Design, synthesis and biological activity of multifunctional α,β-unsaturated carbonyl scaffolds for Alzheimer's disease” (Bioorg Med Chem Lett, 2013)
pIC50: −log10 of the molar value. Active and inactive are the calls of the source. The calls are words filed in the database; no cut-off is given here.

Tests used:
[1] = target: T1, Amyloid-beta precursor protein (Homo sapiens, UniProt P05067); test: Inhibition of amyloid beta (1 to 42) (unknown origin) oligomer assembly at 50 uM after 30 mins by biotinyl-streptavidin assay
T1 sequence (P05067 whole entry): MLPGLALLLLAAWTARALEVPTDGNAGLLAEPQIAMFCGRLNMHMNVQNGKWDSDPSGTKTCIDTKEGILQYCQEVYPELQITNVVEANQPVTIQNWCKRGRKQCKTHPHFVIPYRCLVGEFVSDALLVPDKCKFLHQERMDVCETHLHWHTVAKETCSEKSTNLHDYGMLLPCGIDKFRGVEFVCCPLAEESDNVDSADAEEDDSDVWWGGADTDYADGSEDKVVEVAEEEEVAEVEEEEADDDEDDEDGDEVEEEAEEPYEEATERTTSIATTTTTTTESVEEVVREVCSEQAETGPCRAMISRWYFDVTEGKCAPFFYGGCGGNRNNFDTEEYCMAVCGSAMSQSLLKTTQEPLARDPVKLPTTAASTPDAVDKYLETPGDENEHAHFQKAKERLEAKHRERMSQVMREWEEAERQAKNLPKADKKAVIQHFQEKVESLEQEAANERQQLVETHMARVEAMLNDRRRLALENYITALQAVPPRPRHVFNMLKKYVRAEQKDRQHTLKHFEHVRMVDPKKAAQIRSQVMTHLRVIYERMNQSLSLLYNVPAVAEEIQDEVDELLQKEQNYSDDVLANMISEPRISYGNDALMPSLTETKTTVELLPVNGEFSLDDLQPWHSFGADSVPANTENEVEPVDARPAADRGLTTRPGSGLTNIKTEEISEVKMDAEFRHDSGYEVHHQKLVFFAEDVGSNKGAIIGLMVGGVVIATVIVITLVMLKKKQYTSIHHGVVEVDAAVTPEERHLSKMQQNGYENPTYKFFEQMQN
Procedure, shortened: (§1)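 Biotinyl-Aβ(1-42) was dried from HFIP, disaggregated with TFA for 10 min at room temperature, and taken up in DMSO (500 nM). Monomer was mixed into PBS containing the compound and 1% DMSO at ambient temperature. After 30 min, 0.3% Tween 20 stopped assembly. Oligomers were captured on NeutrAvidin, detected with SA-HRP and TMB, and read at OD450. Solvent control = 100%.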

[2] = target: T1, Amyloid-beta precursor protein; test: Inhibition of amyloid beta (1 to 42) (unknown origin) oligomer dissociation at 50 uM after 16 to 18 hrs by ELISA
Procedure, shortened: (§2)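 Disaggregated biotinyl-Aβ(1-42) was diluted in PBS (pH 7.5) to 33.7 nM monomer to preform oligomers. Oligomers (16.8 nM, in PBS + 0.3% Tween 20) were combined with PBS containing the compound and 1% DMSO. The mixture was shaken at 150 rpm at room temperature for 16-18 h. Remaining oligomers were captured on NeutrAvidin and measured by SA-HRP/TMB at OD450.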

[3] = target: T1, Amyloid-beta precursor protein; test: Inhibition of amyloid beta (1 to 42) (unknown origin) oligomer dissociation after 16 to 18 hrs by ELISA; procedure, shortened: as §2
[4] = target: T1, Amyloid-beta precursor protein; test: Inhibition of amyloid beta ((1 to 42) (unknown origin) oligomer assembly after 30 mins by biotinyl-streptavidin assay; procedure, shortened: as §1
Acetylcholinesterase = Acetylcholinesterase (Homo sapiens, UniProt P22303); test: Inhibition of AChE (unknown origin) by Ellman method
Acetylcholinesterase, sequence (P22303 whole entry): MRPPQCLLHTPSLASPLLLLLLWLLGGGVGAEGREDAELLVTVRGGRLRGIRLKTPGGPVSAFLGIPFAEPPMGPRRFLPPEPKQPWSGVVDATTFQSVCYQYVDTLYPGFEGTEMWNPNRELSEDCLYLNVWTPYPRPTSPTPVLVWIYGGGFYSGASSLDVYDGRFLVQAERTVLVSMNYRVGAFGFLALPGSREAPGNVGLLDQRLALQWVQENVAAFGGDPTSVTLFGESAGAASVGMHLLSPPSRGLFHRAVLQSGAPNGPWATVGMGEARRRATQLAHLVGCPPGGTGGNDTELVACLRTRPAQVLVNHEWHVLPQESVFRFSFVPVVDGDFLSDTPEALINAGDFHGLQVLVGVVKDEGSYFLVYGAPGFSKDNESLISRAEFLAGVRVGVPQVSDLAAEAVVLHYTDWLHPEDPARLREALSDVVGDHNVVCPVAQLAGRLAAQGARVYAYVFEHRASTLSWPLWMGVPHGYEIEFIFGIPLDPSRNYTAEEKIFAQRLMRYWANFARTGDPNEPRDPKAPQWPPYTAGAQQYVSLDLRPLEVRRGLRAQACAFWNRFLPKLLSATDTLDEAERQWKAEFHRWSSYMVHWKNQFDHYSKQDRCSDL

[5] = target: T1, Amyloid-beta precursor protein; test: Inhibition of amyloid beta (1 to 40) (unknown origin) fibril formation assessed as shorter assemblies at 10 uM after 6 days by atomic force microscopy relative to control
Cholinesterase = Cholinesterase (Homo sapiens, UniProt P06276); test: Inhibition of BuChE (unknown origin) by Ellman method
Cholinesterase, sequence (P06276 whole entry): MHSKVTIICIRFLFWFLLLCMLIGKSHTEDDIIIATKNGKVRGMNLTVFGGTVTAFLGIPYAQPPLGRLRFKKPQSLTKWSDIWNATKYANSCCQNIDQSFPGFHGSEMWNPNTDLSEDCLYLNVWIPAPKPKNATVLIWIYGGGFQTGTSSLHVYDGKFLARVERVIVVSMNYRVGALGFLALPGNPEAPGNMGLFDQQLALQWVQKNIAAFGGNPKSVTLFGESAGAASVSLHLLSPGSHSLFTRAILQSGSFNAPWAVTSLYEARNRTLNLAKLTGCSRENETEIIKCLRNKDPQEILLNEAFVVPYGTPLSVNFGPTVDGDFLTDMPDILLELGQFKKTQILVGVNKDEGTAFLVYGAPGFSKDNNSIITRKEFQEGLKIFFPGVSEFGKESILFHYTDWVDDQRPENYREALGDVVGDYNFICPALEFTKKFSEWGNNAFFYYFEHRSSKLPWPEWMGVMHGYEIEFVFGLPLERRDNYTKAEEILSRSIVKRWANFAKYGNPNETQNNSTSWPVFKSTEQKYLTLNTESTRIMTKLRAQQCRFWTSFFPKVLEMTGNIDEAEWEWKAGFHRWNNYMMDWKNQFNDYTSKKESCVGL
Procedure, shortened: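 Equine serum BuChE in 0.1 M phosphate buffer pH 8 with 0.34 mM DTNB, 0.02 unit/mL enzyme and 0.55 mM S-butyrylthiocholine chloride. Inhibitor concentration dependence over 0–50 μM. Percent inhibition versus no-inhibitor control used to derive IC50.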

In the case of `COc1ccc2cc(C(=O)CN3CCN(c4ccccn4)CC3)c(=O)oc2c1`, the inhibition [1] was > 65% and the inhibition [2] was < 95%.
`COc1ccc2cc(C(=O)CN3CCN(c4ccccc4)CC3)c(=O)oc2c1` was tested, and the pIC50 [3] was 5.19, the inhibition [1] was > 65% and the inhibition [2] was < 95%. It also gave a pIC50 [4] of 4.68.
For `COc1ccc2cc(C(=O)CN3CCN(c4ncccn4)CC3)c(=O)oc2c1`, the pIC50 [3] was 5.40, the inhibition [1] was > 65% and the inhibition [2] was < 95%. The pIC50 [4] was 6.00.
For `COc1ccc2cc(C(=O)CN3CCOCC3)c(=O)oc2c1`, the pIC50 [3] was 5.30, the inhibition [1] was > 65% and the inhibition [2] was < 95%. The pIC50 [4] was 4.54.
For `COc1ccc2cc(C(=O)CN3CCN(Cc4ccccc4)CC3)c(=O)oc2c1`, the pIC50 (Acetylcholinesterase) was 5.75, the inhibition [1] was > 65% and the inhibition [5] was “Active”. The inhibition [2] was < 95% and the pIC50 [4] was 4.44.
In the case of `CCN(CC)Cc1cccc(C(=O)/C=C/c2ccc(-c3ccccc3)cc2)c1`, the pIC50 (Cholinesterase) was 5.08.
In the case of `COc1ccc2cc(C(=O)CN3CCC(c4ccccc4)CC3)c(=O)oc2c1`, the pIC50 [3] was 4.54, the inhibition [1] was > 65% and the inhibition [2] was < 95%. The pIC50 [4] was 4.85.
`COc1ccc2cc(C(=O)CN3CCC(Cc4ccccc4)CC3)c(=O)oc2c1` was tested, and the inhibition [1] was > 65%, the inhibition [2] was < 95% and the pIC50 [4] was 4.44.
